Bioassay records: PubChem, Broad Institute
An excerpt weighted towards active compounds, which were near 2.9% of everything screened.
DENV2 CPE rescue – inhibitors of DENV2 cytopathic effect; DENV2-infected cells, cytopathic effect rescue, plate reader; CPE inhibition, % at 9.99 µM; 350,000 compounds, 1.7% hits; AID 651640; in the data active = CPE inhibition above about 20%, passing the limit was not always enough; inconclusive = no clear call, values can overlap the other calls; tested in BHK-21 cells;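 also: 0% = median of neutral control wells and 100% = median of positive control wells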
SIRT5 block – sirtuin-5 (human) deacylase inhibition. AID 652115. Purified SirT5, succinyl-peptide AMC, trypsin-coupled fluorescence. Q9NXA8. 330,000 compounds, 1.1% hits. inhibition, % at 15 µM; in the data active = inhibition above about 15%; inconclusive = no clear call, values can overlap the other calls
Target sequence (Q9NXA8 whole entry, looked up): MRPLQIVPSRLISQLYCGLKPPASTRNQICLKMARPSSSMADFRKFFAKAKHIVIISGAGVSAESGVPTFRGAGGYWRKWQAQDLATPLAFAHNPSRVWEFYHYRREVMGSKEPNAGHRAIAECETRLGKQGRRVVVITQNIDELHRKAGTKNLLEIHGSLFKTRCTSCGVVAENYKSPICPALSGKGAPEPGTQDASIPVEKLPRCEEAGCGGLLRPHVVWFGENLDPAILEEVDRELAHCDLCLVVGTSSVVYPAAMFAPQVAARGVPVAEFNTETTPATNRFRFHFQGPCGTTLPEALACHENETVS
E-selectin induc – induces E-selectin expression in human endothelial cells | P16581 | HUVEC E-selectin immunofluorescence imaging; normalized: neutral wells 0, TNF-alpha wells 100 | activation, % at 7.58 µM | 260,000 compounds, 0.37% hits | AID 686992;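 active = mean E-selectin-positive cell signal at least 10% of the positive control, reached in at least 60% of replicates, without over 20% cell loss; inconclusive = no rule given, readout overlaps actives, possibly toxicity-flagged; inactive = the rest, including those meeting only one limit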
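Read-out: % PE-positive cells | Test system: HUVEC | Doses: One compound dose added by pin transfer | Buffer or medium: EGM-2 over gelatin coat | Signal: Immunofluorescence imaging | Benchmarks: TNF-alpha, DMSO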
* = called active by the depositor; ? = inconclusive; · = not tested or not shown.

SMILES | DENV2 CPE rescue | SIRT5 block | E-selectin induc
O=C(Cc1ccccc1)NCC(=O)OCC(=O)c1ccccc1Cl | -2 | 2 | 0
COc1ccc(C2=NS(=O)(=O)N(C)C(C(=O)NCc3ccc4c(c3)OCO4)=C2)cc1OC | 10 | -3 | ·
COc1ccccc1CN(C)C[C@@H]1OCc2ccccc2-c2c(n(C)c3ccccc23)C(=O)N([C@H](C)CO)C[C@@H]1C | ? | 0 | 1
O=C(c1ccc(-c2ccc(Cl)cc2)o1)N1CCN(c2ccc([N+](=O)[O-])cc2Cl)CC1 | -5 | 2 | ·
C[C@@H]1CCCCO[C@@H](CN(C)S(=O)(=O)c2ccc(Cl)cc2)[C@H](C)CN([C@@H](C)CO)C(=O)c2cc(NS(=O)(=O)c3ccc(Cl)cc3)ccc2O1 | 5 | · | 0
Cc1ccc(NC(=O)CSc2nnc(CNC(=O)c3ccco3)o2)cc1Cl | -4 | -2 | ·
Cc1ccc(NCC(O)C(O)C(O)CO)c(N=Nc2ccccc2)c1C (stereo not drawn) | -13 | -2 | 6
CCN(CC)c1ccc(S(=O)(=O)N2CCOCC2)cc1NC(=O)CNCc1ccccc1 | -5 | -2 | ·
Cc1ccc(C(=O)NCCS(=O)(=O)N2CCN(c3ccccc3F)CC2)cc1[N+](=O)[O-] | 2 | -1 | ·
C[C@@H]1CN([C@H](C)CO)C(=O)c2cc(NC(=O)CCN3CCOCC3)ccc2O[C@@H]1CN(C)Cc1ccncc1 | 9 | -7 | 36*
O=C(CCN1C(=O)/C(=C\c2ccco2)SC1=S)Nc1ccc(C(=O)O)c(O)c1 | 18 | 57* | ·
CCc1cc(Cn2nc(-c3ccccc3C)cc2C(=O)O)on1 | 25* | · | -1
C[C@@H]1CN([C@@H](C)CO)C(=O)c2cc(NC(=O)CCC(F)(F)F)ccc2O[C@@H](C)CCCCO[C@H]1CN(C)C(=O)Nc1cccc2ccccc12 | 26* | · | 0
COc1ccccc1/C=N/NC(=O)c1cc2c(ccc3ccccc32)o1 | 6 | 2 | 2
CCCCC[C@H]1CN(CCCC)C(=O)[C@@H]1CC(=O)NCc1ccc(OC)cc1 | ? | 4 | ·
O=C(C[C@@H]1CC[C@H](NC(=O)Cc2cccnc2)[C@@H](CO)O1)Nc1ccccc1 | 44* | 0 | 0
O=C(CCC(=O)c1ccc(F)cc1)NN1C(=O)NC2(CCCCC2)C1=O | 3 | 11 | 2
Cc1nn(-c2ccccc2)c(C)c1/C=N/n1c(-c2ccncc2)n[nH]c1=S | -1 | -4 | ·
CO[C@H]1CN(C)C(=O)c2cc(NS(=O)(=O)c3cccc(F)c3)ccc2OC[C@@H](C)N(C(=O)Cc2cccnc2)C[C@H]1C | -1 | 3 | 0
CCOC(=O)c1cc(-c2ccccc2)nn1Cc1cc(C)no1 | 4 | -4 | 0
N#C[C@@H]1[C@H](c2ccccc2-c2ccccc2F)[C@@H](CO)N1C(=O)c1cccc(F)c1 | -15 | 18* | 0
O=C(Nc1ccccc1)N1CCCCN2[C@H](CO)[C@@H](c3ccc(-c4ccccc4F)cc3)[C@@H]2C1 | 10 | 5 | 0
COc1ccc(C(=O)Nc2cc(C(F)(F)F)ccc2-n2cnc3ccccc32)cc1 | -21 | 2 | -1
Cc1ccc(S(=O)(=O)N(C)C[C@@H]2OCCCC[C@@H](C)Oc3ccc(NS(=O)(=O)c4c(C)noc4C)cc3C(=O)N([C@H](C)CO)C[C@H]2C)cc1 | 62* | 7 | ·
COc1ccc(S(=O)(=O)N(C)C[C@@H]2Oc3ccc(NC(=O)Nc4ccc(F)cc4)cc3C(=O)N([C@H](C)CO)C[C@@H]2C)cc1 | 2 | 18* | 0
SMILES | DENV2 CPE rescue | SIRT5 block | E-selectin induc
COc1ccc(C(=O)Nc2ccc(Nc3ccccc3)cc2)cc1[N+](=O)[O-] | 40* | 1 | 0
C[C@H]1CN([C@@H](C)CO)C(=O)Cc2cc(NC(=O)Nc3ccccc3)ccc2O[C@@H]1CN(C)S(C)(=O)=O | 1 | · | ·
O=C(C[C@@H]1CC[C@@H]2[C@H](COC[C@@H](O)CN2C(=O)c2ccccc2)O1)Nc1ccccc1 | 1 | · | 0
CC(Cc1ccco1)NC(=O)c1ccc(C(F)(F)F)cc1 (stereo not drawn) | 12 | -1 | 1
COc1cc(C2C3=C(CCCC3=O)Nc3ccc4ncccc4c32)ccc1O (stereo not drawn) | -4 | -3 | ·
CO[C@H]1CN(C)C(=O)c2ccc(NC(=O)C3CC3)cc2OC[C@@H](C)N(Cc2nccs2)C[C@@H]1C | 3 | -2 | 0
Cc1ccc(S(=O)(=O)N[C@H]2CC[C@H](CCNC(=O)C3CCOCC3)O[C@H]2CO)cc1 | 8 | 0 | 0
O=C1/C(=C/c2cccs2)SC(=S)N1NS(=O)(=O)c1ccccc1 | -7 | 6 | ·
C[C@@H]1CN([C@H](C)CO)C(=O)c2cccc(N(C)C)c2O[C@H]1CN(C)S(=O)(=O)c1ccccc1 | 3 | 6 | -3
C/C(N)=C(/C#N)C(=O)COC(=O)C(NS(=O)(=O)c1ccc(Cl)cc1)C(C)O (stereo not drawn) | -2 | · | 0
Cc1noc(C)c1NC(=O)N(C)C[C@H]1OCCCC[C@H](C)Oc2ccc(NC(=O)c3ccccc3)cc2C(=O)N([C@@H](C)CO)C[C@H]1C | -2 | 2 | 0
COc1ccc(CCC(C)NCc2ccc(F)cc2)cc1 (stereo not drawn) | 33* | · | ·
CCOC(=O)C1=CC[C@@H](c2ccc(OC)cc2)N(S(=O)(=O)c2ccc(C)cc2)[C@H]1CC | 13 | -5 | 0
C/C(=N\NC(=O)c1cc(C(C)C)[nH]n1)c1ccco1 | 0 | 0 | 27*
CO[C@@H]1CN(C)C(=O)c2cc(NC(C)=O)ccc2OC[C@H](C)N(S(=O)(=O)c2cn(C)cn2)C[C@H]1C | 14 | 0 | 0
C[C@H]1CN([C@@H](C)CO)C(=O)c2cc(NC(=O)Nc3ccc4c(c3)OCO4)ccc2O[C@H]1CN(C)C(=O)Nc1ccc2c(c1)OCO2 | 1 | 16* | 0
Cc1cccc(-c2ccc([C@H]3[C@H]4CN(C(=O)c5ccncc5)CCCCN4[C@H]3CO)cc2)c1 | 22* | 0 | 0
CCC(=O)N1[C@H](CO)[C@@H]2c3ccccc3N(S(=O)(=O)c3ccc(F)cc3)C[C@@H]21 | -4 | -3 | 0
Cc1ccc2nc(C(Cl)(Cl)Cl)nc(N/N=C/c3ccncc3)c2c1 | 7 | -3 | ·
COc1ccc(NC(=O)N(C)C[C@@H]2OCCCC[C@H](C)Oc3ccc(NC(=O)C4CCCCC4)cc3C(=O)N([C@@H](C)CO)C[C@H]2C)cc1 | 2 | 2 | 1
C[C@@H]1CN([C@@H](C)CO)S(=O)(=O)c2ccc(C#Cc3cccc(F)c3)cc2O[C@H]1CN(C)S(=O)(=O)c1ccccc1F | · | 1 | 3
Cc1noc(C)c1S(=O)(=O)Nc1ccc2c(c1)C(=O)N([C@@H](C)CO)C[C@@H](C)[C@H](CN(C)C(=O)Nc1ccccc1)OCCCC[C@@H](C)O2 | 97* | -5 | 1
Cc1nnc(SCC(=O)Nc2ccccc2F)n1Cc1ccco1 | 64* | 3 | ·
COc1ccc(NC(=O)Nc2ccc3c(c2)C(=O)N([C@@H](C)CO)C[C@H](C)[C@H](CN(C)C(=O)Cc2ccccc2)OCCCC[C@H](C)O3)cc1 | 21* | 8 | 0
CC(=O)NC(c1ccccc1)c1cc([N+](=O)[O-])c2cccnc2c1O (stereo not drawn) | -3 | 4 | 1
COc1cccc(-c2ccc(C3[C@@H]4CN(S(=O)(=O)c5ccccc5C)C[C@H]3N4)cc2)c1 (stereo partly drawn) | 1 | 10 | 0
C[C@H]1CN([C@@H](C)CO)S(=O)(=O)c2ccc(C#CC(C)(C)O)cc2O[C@@H]1CN(C)Cc1ccc(F)cc1 | 0 | 16* | 0
